# Experimental data pooled from the literature.
# Compare with care: the assays were run in different laboratories.
# Target: Casein kinase I isoform gamma-3 (CSNK1G3, Homo sapiens, UniProt Q9Y6M4)
Compound,observed,mode,method,tested at,measurement,result
Cc1ccc(C(=O)Nc2ccc(CN3CCN(C)CC3)c(C(F)(F)F)c2)cc1C#Cc1cnc2cccnn12,enzyme activity,inhibitor,,23.5 nM,remaining activity,97%
O=C(NC[C@@H]1[C@H]2CN(C(=O)OCc3cc(C(F)(F)F)cc(C(F)(F)F)c3)C[C@@H]12)c1ccc2[nH]nnc2c1,cell-free assay,,competition with immobilised ligand,1 µM,remaining binding,89%
CCC1(CC)NC(=O)c2c(c3ccc(Cl)c(Cl)c3n2C)C1C#N (centres unmarked),thermal stability,,DSF,10 µM,ΔTm,0 °C
CNC(=O)Nc1ccc2c(c1)CC[C@@]21OC(=O)N(CC(=O)N(Cc2ccc(F)cc2)[C@@H](C)C(F)(F)F)C1=O,cell-free assay,,competition with immobilised ligand,1 µM,remaining binding,84%
CN1CC(Oc2cnc(C#N)cc2-c2ccn3nc(NC(=O)C4CC4)cc3c2)C1,enzyme activity,inhibitor,,1 µM,inhibition,21%
Cn1c2c(c3ccc(Cl)c(Cl)c31)C(C#N)C1(CCN(C(=O)OC(C)(C)C)CC1)NC2=O (racemic),thermal stability,,DSF,10 µM,ΔTm,-0.1 °C
O=C(Nc1cnn(-c2csc(C(=O)NC3COC3)c2)c1)Nc1c(F)cccc1Cl,enzyme activity,inhibitor,,5 µM,remaining activity,92.6%
COc1cc2c(Nc3ccc(Br)cc3F)ncnc2cc1OCC1CCN(C)CC1,cell-free assay,,,0.5 µM,remaining signal,98.1%
C[C@@H](c1cccc(C#N)c1)n1cc(Cl)cc(C(N)=O)c1=N,cell-free assay,,competition with immobilised ligand,1 µM,remaining binding,100%
N#CC1c2c([nH]c3c(Cl)c(Cl)ccc23)C(=O)NC12CCCCC2 (racemic),thermal stability,,DSF,10 µM,ΔTm,0.2 °C
F[C@@H]1CCN(c2nccc(-c3cnn4ncccc34)n2)C1,binding,,,1 µM,remaining binding,86%
COc1cc(Cl)c(C(=O)N[C@@H](CN[C@H]2CC[C@@H](N)CC2)Cc2ccc(C#N)cc2)cc1-c1ccc(CN[C@H](C)c2ccc(C)cc2)o1,enzyme activity,inhibitor,,1 µM,remaining activity,96%
CNC(=O)c1cc(Oc2ccc(NC(=O)Nc3ccc(Cl)c(C(F)(F)F)c3)cc2)ccn1,enzyme activity,inhibitor,,10 µM,inhibition,2%
COc1cc2ncnc(Nc3ccc(Oc4ccccc4)cc3C)c2cc1OC,enzyme activity,inhibitor,,1 µM,inhibition,4%
C[C@@H]1CCN(C(=O)CC#N)C[C@@H]1N(C)c1ncnc2[nH]ccc12,cell-free assay,inhibitor,,0.5 µM,remaining signal,101%
C[C@@]1(Cc2ccc(C#N)cc2)C(=O)N(c2cc(Cl)cc(Cl)c2)c2ncc(C(=O)NC3(c4nc(C5CCC5)no4)CC3)n21,cell-free assay,,competition with immobilised ligand,1 µM,remaining binding,100%
Cc1ccc(Nc2nccc(N(C)c3ccc4c(C)n(C)nc4c3)n2)cc1S(N)(=O)=O,enzyme activity,inhibitor,,10 µM,inhibition,18%
Cn1c2c(c3ccc(Cl)c(Cl)c31)C(C#N)C1(CCCCC1)NC2=O (racemic),thermal stability,,DSF,10 µM,ΔTm,-0.2 °C
O=C(O)c1cc(-c2ccc(C3CCNCC3)cc2)c2ccc(-c3ccc(C(F)(F)F)cc3)cc2c1,cell-free assay,,competition with immobilised ligand,1 µM,remaining binding,100%
Cc1ccc(NC(=O)c2ccc(C)c(C(F)(F)F)c2)cc1C#Cc1nn(C2CCC(O)CC2)c2ncnc(N)c12 (centres unmarked),cell-free assay,,,10 µM,remaining signal,103%
COc1ccc2c(O[C@@H]3C[C@H]4C(=O)N[C@]5(C(=O)O)CC5/C=C\CCCCC[C@H](NC(=O)OC5CCCC5)C(=O)N4C3)cc(-c3csc(NC(=O)C(C)C)n3)nc2c1C (some centres unmarked),cell-free assay,,competition with immobilised ligand,1 µM,remaining binding,100%
Cn1c2c(Cl)c(Cl)ccc2c2cc(N)[nH]c(=O)c21,thermal stability,,DSF,10 µM,ΔTm,0.1 °C
CC(C)(O)[C@H]1CC[C@H](Nc2ccc3ncc(-c4cccc(C(F)(F)F)c4)n3n2)CC1,enzyme activity,inhibitor,,1 µM,remaining activity,90%
CO[C@@H](C)c1c(Nc2ccc([C@@H](N(C)C(=O)C3CCS(=O)(=O)CC3)C(F)(F)F)cc2)cnc2cc(Cl)nn12,cell-free assay,,competition with immobilised ligand,1 µM,remaining binding,71%
CC(C)(C)c1nc2c(s1)c1nc(N)ncc1c1ccc(NS(=O)(=O)c3c(F)cccc3F)c(F)c12,enzyme activity,inhibitor,radiometric,1 µM,remaining activity,86%
O=C1Nc2ccc(Cl)cc2C1=Cc1cc(Cl)c(O)c(Cl)c1,cell-free assay,,,0.5 µM,remaining signal,93%
Cn1c2c(Cl)c(Cl)ccc2c2cc[nH]c(=O)c21,thermal stability,,DSF,10 µM,ΔTm,-0.2 °C
O=C(O)[C@@H]1[C@@H](Cn2nnc3ccccc3c2=O)CC[C@H]1C(=O)c1ccc(OCCC2CCOCC2)cc1,cell-free assay,,competition with immobilised ligand,1 µM,remaining binding,100%
COc1cc(Nc2c(C#N)cnc3cc(OCCCN4CCN(C)CC4)c(OC)cc23)c(Cl)cc1Cl,cell-free assay,,,0.5 µM,remaining signal,98.3%
